Inconclusive results are not listed.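 Rule for the calls, unless noted: active = inhibition over a set limit, the all-compound mean plus 3 SD, in both replicate runs; inconclusive = over that limit in just one replicate run; inactive = at or under that limit in both runs.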
Key:
[1] = S. cerevisiae growth inhibition in permissive medium (OD615), pilot counter-assay for S. cerevisiae lifespan shortening project, permissive growth control (AID 705;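 active = growth inhibition above 25% in both replicates, a cutoff set 3 SD above the mean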); conditions: OD615, 24 h, at 10 µM, hits give high values
In short: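 assay system = Saccharomyces cerevisiae strain carrying genetically modified DeaD replicative-lifespan system | medium = SC raffinose/galactose permissive medium | dosing = 10 µM single dose, 0.25% DMSO | schedule = 24 h compound exposure at 30 °C after 4 h pre-growth | measured by = OD at 615 nm | read-out basis = growth inhibition from lowered OD615 after 24 h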

[2] = S. cerevisiae growth inhibition in restrictive medium, OD615, pilot screen, restrictive growth control, yeast lifespan reduction project (AID 706;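 active = growth inhibition above a set limit, 3 SD over mean compound inhibition, in both replicates, cut at about 43% in these data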;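 note: modified DeaD lifespan yeast strain shifted to restrictive glucose medium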); conditions: OD615, 48 h, at 10 µM, hits give high values
In short: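 Buffer or medium: CSMM-D glucose medium. Material: genetically modified Saccharomyces cerevisiae, DeaD replicative lifespan assay strain. Times: 48 h compound exposure at 30 °C. Measured by: optical density at 615 nm.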

[3] = doxorubicin toxicity protection in MRP-1 cells – H69AR cells, CellTiter-Glo, duplicate, MRP-1 activator project, pilot screen (AID 807;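 active = viability increase at or above a cutoff of the median across tested compounds plus 3 SD, cut at about 8.5% in these data, passing the limit was not always enough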;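 note: compound pretreatment 18-22 h then 72 h combined with doxorubicin; 0% = doxorubicin alone and 100% = vehicle without doxorubicin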); conditions: H69AR viability with doxorubicin, CellTiter-Glo luminescence; at 10 µM; hits give high values
[4] = viability of HCT116 without oncogenic beta-catenin – human colon tumor cells, pilot screen (AID 823;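 active = cell viability at or below a set limit in both duplicate runs, the limit being the all-compound median minus 4 SD, cut at about 23% in these data, passing the limit was not always enough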;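 note: 0% = wells killed by 20 µM Hyamine and 100% = untreated DMSO cell wells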); conditions: HCT116 beta-catenin knockout viability, CellTiter-Glo, 60 h; at 10 µM; hits give low values
[5] = viability of PTEN-null HCT116 cells – cell-based, HCT116 clonal line, CellTiter-Glo, pilot screen (AID 824;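 active = viability at or below 27.92% in each of two runs, the all-compound median minus 4 SD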;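 note: 0% = 20 µM Hyamine control and 100% = vehicle cell control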); conditions: HCT116 PTEN-deleted viability, 60 h, at 10 µM, hits give low values
[6] = RAM pathway blockade in budding yeast – dse1pr::URA3 reporter, 5-FOA selection, pilot screen (AID 869);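 note: 0% = DMSO wells with no growth and 100% = 10 µM 1-NA-PP1 with full growth; RAM network block rescues cells from 5-FOA so hits raise OD615 growth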; conditions: S. cerevisiae dse1pr::URA3 5-FOA growth, OD615, 2 d; at 10 µM; hits give high values; strain carries analog-sensitive mutant Cbk1 kinase
[7] = RAM signaling pathway blockade in yeast – S. cerevisiae, Pdr1DBD-CYC8 efflux-inhibited sensitized strain, primary screen (AID 1298;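 active = RAM network inhibition above 8.4% in each of two replicates, 3 SD over the compound average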;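 note: 0% = DMSO untreated cells without growth and 100% = 10 µM 1-NA-PP1 full growth; higher means more yeast growth rescued from 5-FOA killing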); conditions: S. cerevisiae cbk1-as DSE1-URA3 strain, 5-FOA growth OD615, 2 d; at 50 µM; hits give high values

CCOC(=O)C1CCN(S(=O)(=O)c2cccc3nonc23)CC1
inactive: growth inhibition [1] -5.04% | growth inhibition [2] -10.7% | viability increase [3] 0.01% | viability [4] 100% | viability [5] 96.8% | inhibition [6] 1.46% | RAM network inhibition [7] -1.5%

CCCOc1ccc(NC(=O)c2c(-c3ccccc3)noc2C)cc1
inactive: growth inhibition [1] -3.83% | growth inhibition [2] -7.54% | viability increase [3] -1.84% | viability [4] 103% | viability [5] 90.5% | inhibition [6] 1.34% | RAM network inhibition [7] 2.96%

O=C(Cn1nc(C(=O)O)c2ccccc2c1=O)NCC1CCCO1 (stereo not drawn)
inactive: growth inhibition [1] -4.73% | growth inhibition [2] -13.3% | viability increase [3] -0.44% | viability [4] 103% | viability [5] 102% | inhibition [6] 1.71% | RAM network inhibition [7] 6.89%

CCOC(=O)c1c(CN(CC)CC)oc2cc(Br)c(O)cc12
inactive: growth inhibition [1] -0.115% | growth inhibition [2] 0.915% | viability increase [3] -3.81% | viability [4] 78.2% | viability [5] 81.6% | inhibition [6] -0.04% | RAM network inhibition [7] 3.43%

O=C(c1csc2c1CCCC2)N1CCCCC1
inactive: growth inhibition [1] 12.4% | growth inhibition [2] 8.33% | viability increase [3] -1.17% | viability [4] 99.2% | viability [5] 102% | inhibition [6] -0.145% | RAM network inhibition [7] 1.12%

COc1ccccc1NC=C1C(=O)OC(C)(C)OC1=O
inactive: growth inhibition [1] -17.5% | growth inhibition [2] -7.71% | viability increase [3] -2.6% | viability [4] 91% | viability [5] 101% | inhibition [6] 0.955% | RAM network inhibition [7] 2.48%

O=C1CCCC/C1=C\Nc1ccc(Cl)cn1
inactive: growth inhibition [1] -4.26% | growth inhibition [2] 1.26% | viability increase [3] 1.58% | viability [4] 98.1% | viability [5] 95% | inhibition [6] 2.25% | RAM network inhibition [7] -1.13%

O=c1[nH]c2c(s1)C=Nc1ccccc1N2
inactive: growth inhibition [1] -5.34% | growth inhibition [2] 3.4% | viability increase [3] -2.29% | viability [4] 89.9% | viability [5] 91.6% | inhibition [6] 1.6% | RAM network inhibition [7] 0.32%

COc1ccc(OC)c(NC(=O)COC(=O)c2ccc(S(=O)(=O)N3CCOCC3)cc2)c1
inactive: growth inhibition [1] -3.99% | growth inhibition [2] 1.01% | viability increase [3] -1.17% | viability [4] 94.5% | viability [5] 91.9% | inhibition [6] 2.73% | RAM network inhibition [7] 5.32%

Cc1ccc(NC(=O)CCNS(=O)(=O)c2cccc3nonc23)cc1
inactive: growth inhibition [1] -4.17% | growth inhibition [2] -8.23% | viability increase [3] -1.47% | viability [4] 105% | viability [5] 95.5% | inhibition [6] 0.755% | RAM network inhibition [7] 4.98%

O=C(CSc1nc(-c2ccco2)cc(C(F)(F)F)n1)NC1CCCC1
inactive: growth inhibition [1] -9.81% | growth inhibition [2] 5.25% | viability increase [3] -0.46% | viability [4] 89.3% | viability [5] 89.5% | inhibition [6] 0.995% | RAM network inhibition [7] 1%

CCOC(=O)c1c(-c2ccc(C)o2)csc1N
inactive: growth inhibition [1] 4.88% | growth inhibition [2] 0.615% | viability increase [3] -2.73% | viability [4] 97% | viability [5] 93.8% | inhibition [6] 1.57% | RAM network inhibition [7] 4.1%

COc1ccc(-n2c(Cn3c(=O)sc4ccccc43)nnc2SCC(N)=O)cc1
inactive: growth inhibition [1] -10.9% | growth inhibition [2] -0.695% | viability increase [3] 0.09% | viability [4] 101% | viability [5] 101% | inhibition [6] 1.29% | RAM network inhibition [7] 0.06%

C=CCNc1oc(COc2ccc(C)cc2)nc1C#N
inactive: growth inhibition [1] -7.16% | growth inhibition [2] 1.92% | viability increase [3] 4.36% | viability [4] 99.1% | viability [5] 97.3% | inhibition [6] 1.18% | RAM network inhibition [7] -0.52%

O=C(Nc1sc2c(c1C(=O)NCC1CCCO1)CCCC2)c1cccs1 (stereo not drawn)
inactive: growth inhibition [1] -11.2% | growth inhibition [2] 5.31% | viability increase [3] -3.45% | viability [4] 85.9% | viability [5] 86.6% | inhibition [6] 1% | RAM network inhibition [7] 4.75%

Cn1nc(-c2ccc(Cl)cc2)c2cc(C(=O)NC3CC3)sc21
inactive: growth inhibition [1] -7.08% | growth inhibition [2] -1.2% | viability increase [3] -6.68% | viability [4] 83.6% | viability [5] 84.2% | inhibition [6] 3.62% | RAM network inhibition [7] 3.94%

O=C(CCCOc1ccccc1)Nc1cccc(C(=O)O)c1
inactive: growth inhibition [1] -0.54% | growth inhibition [2] 3.65% | viability increase [3] 0.34% | viability [4] 96% | viability [5] 98.6% | inhibition [6] 2.61% | RAM network inhibition [7] 2.71%

Cc1ccc(CCN2C(=O)CCC2(C)C(=O)NC2CCCC2)cc1 (stereo not drawn)
inactive: growth inhibition [1] -7.04% | growth inhibition [2] -1.27% | viability increase [3] -4.22% | viability [4] 97.5% | viability [5] 100% | inhibition [6] 1.19% | RAM network inhibition [7] 5.93%

O=C1CC(c2ccco2)Sc2nc3ccccc3n21 (stereo not drawn)
inactive: growth inhibition [1] -10.5% | growth inhibition [2] 13.4% | viability increase [3] -3.98% | viability [4] 67.2% | viability [5] 80.3% | inhibition [6] 0.365% | RAM network inhibition [7] 1.62%

CCN1CCN(C(C(=O)NC2CCCC2)c2ccc(Cl)cc2)CC1 (stereo not drawn)
inactive: growth inhibition [1] -14.8% | growth inhibition [2] 0.47% | viability increase [3] -4.44% | viability [4] 93.9% | viability [5] 93.1% | inhibition [6] 1.02% | RAM network inhibition [7] 3.71%

O=C1c2oc3ccc(Cl)cc3c(=O)c2C(c2ccco2)N1CCN1CCOCC1 (stereo not drawn)
inactive: growth inhibition [1] -2.05% | growth inhibition [2] -4.56% | viability increase [3] -5.51% | viability [4] 89.6% | viability [5] 90.4% | inhibition [6] 0.415% | RAM network inhibition [7] -1.88%

COc1ccccc1N(CC(=O)Nc1ccc2c(c1)OCO2)S(=O)(=O)c1ccccc1
inactive: growth inhibition [1] -5.44% | growth inhibition [2] -18.2% | viability increase [3] -0.47% | viability [4] 73.7% | viability [5] 84% | inhibition [6] 0.8% | RAM network inhibition [7] 8.21%

O=C(NCCCN1CCCCC1)c1ccc2c(=O)n(CCc3ccccc3)c(=O)[nH]c2c1
inactive: growth inhibition [1] -7.09% | growth inhibition [2] -6.43% | viability increase [3] -3.27% | viability [4] 77.3% | viability [5] 83% | inhibition [6] 0.675% | RAM network inhibition [7] 8.53%

Cc1c(C(=O)NCc2ccc3c(c2)OCO3)sc2nc(-c3ccccc3)cn12
inactive: growth inhibition [1] 5.98% | growth inhibition [2] -4.12% | viability increase [3] -0.35% | viability [4] 111% | viability [5] 103% | inhibition [6] 3.05% | RAM network inhibition [7] 6.39%
